From ChEMBL document CHEMBL1122145, “Prostaglandins and congeners, 29. (16RS)-(+/-)-15-Deoxy-16-hydroxy-16-vinyl-prostaglandin E2, an orally and transdermally active hypotensive agent of prolonged duration” (1982)

Columns and labels:
Format in all cases: functional
Rattus norvegicus [1] = experiment: Intravenous antihypertensive effect in conscious, spontaneously hypertensive rats, Duration of action was determined at a compound dose of 30 ug/kg; 45-50
Rattus norvegicus [2] = experiment: Intravenous antihypertensive effect in conscious, spontaneously hypertensive rats, Duration of action was determined at a compound dose of 10 ug/kg; 30-45
Rattus norvegicus [3] = experiment: Intravenous antihypertensive effect in conscious, spontaneously hypertensive rats a dose of 10 ug/kg
Procedure, shortened: (§1)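 Male Okamoto spontaneously hypertensive rats (about 300 ± 20 g), restrained supine. The iliac artery was cannulated to a pressure recorder. After a stabilization period, the sodium salt was injected into the lateral caudal vein: acid dissolved in absolute ethanol, neutralized with 0.6 M NaHCO3, diluted in saline. Maximum fall in mean arterial blood pressure (mmHg), mean of two experiments.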

Rattus norvegicus [4] = experiment: Intravenous antihypertensive effect in conscious, spontaneously hypertensive rats, Duration of action was determined at a compound dose of 100 ug/kg
Rattus norvegicus [5] = experiment: Intravenous antihypertensive effect in conscious, spontaneously hypertensive rats a dose of 100 ug/kg; procedure, shortened: as §1
Rattus norvegicus [6] = experiment: Intravenous antihypertensive effect in conscious, spontaneously hypertensive rats a dose of 30 ug/kg; procedure, shortened: as §1
Rattus norvegicus [7] = experiment: Intravenous antihypertensive effect in conscious, spontaneously hypertensive rats, Duration of action was determined at a compound dose of 10 ug/kg
Rattus norvegicus [8] = experiment: Intravenous, antihypertensive effect in conscious, spontaneously hypertensive rats, Duration of action was determined at a compound dose of 500 ug/kg; 25-30
Rattus norvegicus [9] = experiment: Intravenous antihypertensive effect in conscious, spontaneously hypertensive rats a dose of 300 ug/kg; procedure, shortened: as §1
Rattus norvegicus [10] = experiment: Intravenous, antihypertensive effect in conscious, spontaneously hypertensive rats, Duration of action was determined at a compound dose of 100 ug/kg; 10-20
Rattus norvegicus [11] = experiment: Intravenous antihypertensive effect in conscious, spontaneously hypertensive rats a dose of 500 ug/kg; procedure, shortened: as §1
Rattus norvegicus [12] = experiment: Intravenous, antihypertensive effect in conscious, spontaneously hypertensive rats, Duration of action was determined at a compound dose of 30 ug/kg
Rattus norvegicus [13] = experiment: Intravenous, antihypertensive effect in conscious, spontaneously hypertensive rats, Duration of action was determined at a compound dose of 300 ug/kg; 25-30

SMILES	Duration (Rattus norvegicus [1]) [min]	Duration (Rattus norvegicus [2]) [min]	Max lowering MABP (Rattus norvegicus [3]) [mmHg]	Duration (Rattus norvegicus [4]) [min]	Max lowering MABP (Rattus norvegicus [5]) [mmHg]	Max lowering MABP (Rattus norvegicus [6]) [mmHg]	Duration (Rattus norvegicus [7]) [min]	Duration (Rattus norvegicus [8]) [min]	Max lowering MABP (Rattus norvegicus [9]) [mmHg]	Duration (Rattus norvegicus [10]) [min]	Max lowering MABP (Rattus norvegicus [11]) [mmHg]	Duration (Rattus norvegicus [12]) [min]	Duration (Rattus norvegicus [13]) [min]
C=CC(O)(C/C=C/C1[C@H](O)CC(=O)[C@@H]1C/C=C/CCCC(=O)O)CCCC (stereo partly specified)	45	30	30	>200	65	55	–	–	–	–	–	–	–
CCCCC[C@H](O)/C=C/[C@H]1[C@H](O)CC(=O)[C@@H]1C/C=C\CCCC(=O)O [DINOPROSTONE]	–	–	60	–	72	72	<5	25	70	10	50	<5	25
